Most compounds without a hit are left out; they make up all but 10% or so of the library.
Lmaj promast – Leishmania major promastigote growth inhibition; Leishmania major promastigotes, resazurin fluorescence viability; inhibition, % at 10 µM; 200,000 tested, 9% active; in the data active = inhibition above about 50%;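 also: promastigotes grown with compound for 44 hours at 28 °C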
PMI act hi M6P – activators of human phosphomannose isomerase at near-saturating mannose 6-phosphate. P34949. coupled PMI enzyme assay, resazurin fluorescence, 20 min; hits give high values; 1 = untreated enzyme, 0 = substrate-free blank. activation factor at 20 µM. 190,000 tested, 0.34% active;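 active = activation factor of 2 or more at 20 µM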
Target sequence (P34949 whole entry, looked up): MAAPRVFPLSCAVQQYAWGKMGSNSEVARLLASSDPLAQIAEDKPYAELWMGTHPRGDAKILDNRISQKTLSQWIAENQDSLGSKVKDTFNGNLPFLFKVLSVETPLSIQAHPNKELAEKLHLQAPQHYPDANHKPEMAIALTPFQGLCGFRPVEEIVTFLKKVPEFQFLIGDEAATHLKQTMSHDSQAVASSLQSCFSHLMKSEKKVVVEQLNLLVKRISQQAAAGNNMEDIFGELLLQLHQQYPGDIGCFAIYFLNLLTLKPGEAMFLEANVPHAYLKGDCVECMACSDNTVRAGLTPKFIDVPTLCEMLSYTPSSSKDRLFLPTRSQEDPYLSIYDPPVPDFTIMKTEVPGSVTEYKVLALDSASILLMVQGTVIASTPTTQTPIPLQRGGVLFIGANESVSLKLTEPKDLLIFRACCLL
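Material: human phosphomannose isomerase with PGI, G6PDH, diaphorase coupling enzymes / Reagent: Man-6-P substrate 1.0 mM / Dosing: single compound dose of 20 µM, 1% DMSO final / Incubation: enzyme reaction with compound 20 min at room temperature / Signal: resorufin fluorescence (Ex 544/Em 590 nm) from resazurin via diaphorase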
WT yeast gro inh – growth inhibition of WT yeast, mitochondrial fusion screen; mitochondrial fusion phenotypic screen, WT strain; inhibition, % at 10 µM; 190,000 tested, 2.1% active; AID 1362; in the data active = inhibition above about 58%; tested in S. cerevisiae
PMI activator – increases human mannose-6-phosphate isomerase activity | P34949 | 190,000 tested, 0.005% active | activation factor at 20 µM | AID 1214 | purified human PMI, coupled resazurin fluorescence, 20 min; hits give high values; 1 = vehicle control, 0 substrate-free wells;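 active = activation factor of 2 or more at 20 µM, relative to plate controls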
Diaphorase act – activates diaphorase or chemically reduces, flagging diaphorase assay artifacts; Diaphorase/resazurin coupled assay, resorufin fluorescence, 16 min; hits give high values; 1 = vehicle wells, 0 = NADH-free wells; 190,000 tested, 0.005% active; activation factor at 20 µM;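 active = diaphorase activity raised at least twofold by the compound at 20 µM; inactive = activation factor below 2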
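Material: purified diaphorase enzyme from Clostridium kluyveri; Also added: 0.114 mM NADH and 0.1 mM resazurin, final amounts; Doses: single compound dose of 20 µM, 1% DMSO final; Times: 16 min enzyme reaction, ambient temperature; Detection: resorufin fluorescence, excitation 544 nm, emission 590 nm; Measure: increased resorufin signal from activators or reducing compounds.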
Large screens that a line does not name were inactive; ! = not confirmed by another sample.

CCOc1ccccc1NC(=O)C1CCN(S(=O)(=O)c2c(C)noc2C)CC1	Lmaj promast 97.5
Cc1ccc(N2C(=N)/C(=C3/Nc4ccccc4S3)C(c3ccccc3)C2=O)cc1 (stereo not drawn)	Lmaj promast 100, WT yeast gro inh 83
O=C(CC12CC3CC(CC(C3)C1)C2)NCc1ccncc1	none
C[C@@H]1CCC[C@H](C)N1NC(=O)c1ccc(Cl)c(S(N)(=O)=O)c1	none
O=C(c1ccccc1)c1ccc2nc(-c3ccc(NC(=O)c4ccccc4F)cc3)[nH]c2c1	Lmaj promast 61.2
O=C(Nc1cccc2ccccc12)C12CC3CC(C1)CC(n1cnc([N+](=O)[O-])n1)(C3)C2	Lmaj promast 73.4
COC(CNC(=O)c1cc(-c2ccncc2)nc2ccc(S(=O)(=O)N3CCOCC3)cc12)OC	none
CN(CCC#N)C(=O)COC(=O)c1ccc(CNS(=O)(=O)c2ccc(F)c(Cl)c2)cc1	none
Cn1nc(-c2ccc(N3CCN(CCO)CC3)c([N+](=O)[O-])c2)c2ccccc2c1=O	Lmaj promast 99 (no result: PMI act hi M6P, PMI activator, Diaphorase act)
Nn1c(SCC(=O)N2CCN(S(=O)(=O)c3ccc(Cl)cc3)CC2)nnc1-c1cccs1	none
COc1ccc(-c2cn(-c3ccccc3)c3[n+]2CCS3)cc1	Lmaj promast 85.2!
O=C(N1CCCC1)n1c(Cc2ccccc2)nc2ccccc21	none
c1ccc(-c2csc3ncnc(N4CCc5ccccc5C4)c23)cc1	Lmaj promast 89.3, WT yeast gro inh 69.6
COc1ccc(S(=O)(=O)N2c3ccccc3OCC2c2ccccc2)cc1 (stereo not drawn)	none
CCC(C)c1ccc(NC(=O)COC(=O)c2nc3nccc(C)n3n2)cc1 (stereo not drawn)	none
Cn1c(CN2CCN(C(=O)c3ccccc3Cl)CC2)nc2cc([N+](=O)[O-])ccc21	none
C=CCN1C(=O)/C(=C\c2ccc(Oc3nc(N4CCOCC4)nc(N4CCOCC4)n3)c(OC)c2)SC1=S	Lmaj promast 53.8
COc1ccc(Cl)cc1NC(=O)N1CCN(CCc2ccccc2)CC1	none
COc1c(F)c(F)c(C(=O)Nc2ccc(NC(=O)c3ccco3)cc2)c(F)c1F	Lmaj promast 64
O=C(CSc1nnc(-c2ccc(S(=O)(=O)N3CCCC3)cc2)o1)NCc1ccccc1	Lmaj promast 99
CCOc1ccc(N(C(=O)/C=C/C(=O)Nc2cc(C)on2)C(C(=O)NC2CCCC2)c2ccccc2C)cc1 (stereo not drawn)	Lmaj promast 87.0
O=C(Nc1ccc(Cl)cc1)N1CCN(c2ccccc2)CC1	none
Cc1ccc(-c2nn(-c3ccccc3)cc2C=O)o1	Lmaj promast 52
O=C(NC1CCCCC1)C(c1ccc(F)cc1)N(Cc1ccccc1)C(=O)CN1C(=O)c2ccccc2S1(=O)=O (stereo not drawn)	Lmaj promast 58
COC(=O)CC(c1ccc(OC)c(OC)c1)c1ccc(OC)c(OC)c1	none
CC1(C)CC(=O)C(C=Nc2ccccc2C(=O)O)=C(O)C1	none
O=S(=O)(Nc1nc2ccccc2nc1NCc1ccco1)c1ccc(Cl)cc1	WT yeast gro inh 58
Cc1cc(C)c(N(C(=O)CN2C(=O)c3ccccc3S2(=O)=O)C(C(=O)NCC2CCCO2)c2ccc(F)cc2)c(C)c1 (stereo not drawn)	Lmaj promast 69
c1ccc(Nc2c3c(nc4ccccc24)CCC3)cc1	Lmaj promast 76
Cc1ccc(CNC(=O)C2CCN(S(=O)(=O)c3c(C)noc3/C=C/c3ccco3)CC2)cc1	Lmaj promast 93
CCC(=O)N1CCN(c2ccc(NC(=O)c3ccc([N+](=O)[O-])o3)cc2)CC1	Lmaj promast 99.8
FC(F)(F)c1ccc(-c2noc(CN3CCCN(C4CCCCC4)CC3)n2)cc1	Lmaj promast 83.8
CN(CCC#N)C(=O)COC(=O)c1ccc(Cl)c(S(=O)(=O)N(C)c2ccccc2)c1	none
COc1ccc(-n2c(SCC(N)=O)nc3sc4c(c3c2=O)CCC4)cc1	none
CS(=O)(=O)c1ccc(Sc2nc3ccccc3[nH]2)c([N+](=O)[O-])c1	none
Nc1nc(NCc2ccccc2)nc(NCc2ccccc2)c1[N+](=O)[O-]	none
Cc1cc(C(=O)N/N=C/c2sc(N3CCOCC3)nc2-c2ccccc2)c(C)o1	Lmaj promast 52.3
COC(=O)c1ccccc1NC(=O)c1cnn2cccnc12	none
Cc1cc(Br)ccc1OCCNCc1ccccc1	none
CCSc1nc(C)cc(C)c1S(=O)(=O)c1ccccc1C	Lmaj promast 88
CC(=O)c1cc(CN2CCC(N3CCC(C(=O)NC(C)C)CC3)CC2)cs1	none
COC(=O)c1c2c(nc3ccccc13)CCC2	none
O=C1CC(N2CCN(Cc3ccc4c(c3)OCO4)CC2)C(=O)N1CCc1ccccc1 (stereo not drawn)	Lmaj promast 87.0

Screening results deposited in PubChem by several laboratories.
